Variants at the floor of the assay were thinned out.
B1: tRNA (parent)
chain: GUUCCGUUGGCGUAAUGGUAACGCGUCUCCCUCCUAAGGAGAAGACUGCGGGUUCGAGUCCCGUACGGAACG

Variants of: B1
Assay: yeast fitness relative to wild type (ratio to wild type); higher = fitter; tRNA-Arg(CCU), competitive growth, 37 C, YPD
How it was run: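 Start and end populations of a pooled competition were compared by 100-nucleotide paired-end sequencing of gene amplicons. The Saccharomyces cerevisiae strains carried tRNA-Arg(CCU) gene variants at the native genomic locus, synthesised with a 3% per-site mutation rate at 69 sites, and competed in YPD at 37°C for 24 hours in six parallel replicates. Darwinian fitness relative to wild type was based on the change in genotype frequencies. Genotypes required ≥ 100 starting reads, and estimates < 0.5 were set to 0.5.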

| Variant | yeast fitness |
| --- | --- |
| A37U A45U C62G | ≤ 0.5 |
| U35A G58C | 0.634 |
| A37G G44A A70C | 0.859 |
| A37G U53C G67A | ≤ 0.5 |
| A36G G48A | 0.991 |
| C34G A43U G48C | ≤ 0.5 |
| A36G A42G | 0.797 |
| C34U A40C C62U A65U | ≤ 0.5 |
| A37C G38C | 0.502 |
| A37U G44A A65U | ≤ 0.5 |
| U35A A42C C46U | 0.521 |
| A36U A42C A43G U64C A70C | 0.559 |
| C34U G56A A70G | ≤ 0.5 |
| U35A C49U U64A | ≤ 0.5 |
| A36U G48C C66U | ≤ 0.5 |
| A36C U47A G48C | ≤ 0.5 |
| U35C A40U A42G U47C | 0.601 |
| A37C C60G G67A | ≤ 0.5 |
| A36U A45U U53A | 0.554 |
| A37C A65U | 0.866 |
| A36G A65U | 0.991 |
| A36C A37U A65C | 0.534 |
| U35A G44C | 0.71 |
| U35A G51C U54C A57U | ≤ 0.5 |

| Variant | yeast fitness |
| --- | --- |
| A37U U64A | 0.642 |
| A36G G56A A69U | 0.718 |
| C34G G50A | 0.644 |
| A36G G51A | 0.744 |
| A37U G38A | 0.631 |
| U35C C46U G51C G63A | 0.619 |
| A36C A43C C66A | 0.731 |
| A36C C55U | 0.675 |
| G38C A45G | 0.641 |
| A37C U47G U53A | 0.535 |
| A36U A45G G67A | ≤ 0.5 |
| A37G A45G | 0.707 |
| A37G C46A | 0.774 |
| U35A A37U U47A C62U | ≤ 0.5 |
| U35C G41C | 0.718 |
| A36C U53C G56U | 0.603 |
| A37U U54A | ≤ 0.5 |
| C34U A45U C62A | ≤ 0.5 |
| A37C G56C | 0.6 |
| G38C A69U A70U | ≤ 0.5 |
| C34U C46A C55G | 0.672 |
| A36C C66A | ≤ 0.5 |
| A36U C55G U64G | ≤ 0.5 |
| U35C G58C | 0.883 |

| Variant | yeast fitness |
| --- | --- |
| C34G G38C C66A A70U | ≤ 0.5 |
| G38C C60U G63C A65G | ≤ 0.5 |
| C34U G48A | 0.798 |
| U35A U53C | ≤ 0.5 |
| A37G U47A C55A G58C | ≤ 0.5 |
| U35C C49A | 0.735 |
| U35C C49U | 0.755 |
| G38A U54A | 0.628 |
| G38A | 1.02 |
| G38C | 0.806 |
| C34U G58C | 0.757 |
| A36C C61G | 0.609 |
| A37C C60G C62G | ≤ 0.5 |
| A37C A42U C49A | ≤ 0.5 |
| C34U G38C U54C | ≤ 0.5 |
| C34G U54A | 0.563 |
| U35A A69C A70C | 0.535 |
| U35G A45C | 0.617 |
| G38C C60U C66G | ≤ 0.5 |
| A37G G58C | 0.719 |
| A37G G58A | 0.976 |
| A37C A45C | 0.758 |
| G38C A43G C62G | ≤ 0.5 |
| A37U G63C A69C | ≤ 0.5 |

| Variant | yeast fitness |
| --- | --- |
| C34G G51A | 0.94 |
| C34G G51C | 0.609 |
| A36G G50A | 0.898 |
| G38A A57U | 0.772 |
| C34G G63A A70C | ≤ 0.5 |
| A37U G63A | 0.642 |
| C34U C61U | 1 |
| C34U C61G | ≤ 0.5 |
| U35C A37C C62U A65C | ≤ 0.5 |
| U35C A70C | 0.927 |
| U35G A65C | 0.639 |
| A37C G63C C66U | ≤ 0.5 |
| A37U C66A | 0.528 |
| G38A C62U A70U | 0.577 |
| A37U A40C G51A | 0.687 |
| G38A A43U G56A | 0.596 |
| A36G G68C A70G | ≤ 0.5 |
| A36U A37G G50C | ≤ 0.5 |
| C34U U47C C55A A70U | 0.562 |
| A36C G48A A57U | ≤ 0.5 |
| C34G A45G U59G | ≤ 0.5 |
| A37G U53C A57C | ≤ 0.5 |
| A37U C61G | 0.529 |
| U35A A37G A43C U54C | ≤ 0.5 |

| Variant | yeast fitness |
| --- | --- |
| A37U C49U G58A | 0.57 |
| A36G C49U C61A | ≤ 0.5 |
| C34G C66A | 0.543 |
| A36C G48C | ≤ 0.5 |
| U35G A40G U54G | ≤ 0.5 |
| A36G A37G | 0.816 |
| A36G A37U | 0.718 |
| U35G C46U C62U | 0.579 |
| A37G G67A | 0.819 |
| A36C A37C G51C | ≤ 0.5 |
| C34U A45U | 0.686 |
| C34U G41C C60A | ≤ 0.5 |
| C34U G41C C60U | ≤ 0.5 |
| U35G A40G C49G | ≤ 0.5 |
| C34U A40G C46A | 0.579 |
| A36U C55U | 0.658 |
| A36C C46U U53A | 0.639 |
| A36U U54A U64C A69U | ≤ 0.5 |
| C34U G41A C55A | ≤ 0.5 |
| C34U A57C A69C | 0.738 |
| A36C A43C C61G A70G | ≤ 0.5 |
| A36C A40U | 0.604 |
| A37C A43C A45C | ≤ 0.5 |
| A37C A40U G51A | 0.538 |

| Variant | yeast fitness |
| --- | --- |
| C34G G52A C62U | 0.6 |
| C34G G50C C62A | ≤ 0.5 |
| U35A A40U | 0.718 |
| A36U A45U C46A G68A | ≤ 0.5 |
| A36U C60U | 0.566 |
| A36U G38A A65C | 0.518 |
| A37C U53C U64A | 0.679 |
| U35C A37U A42G G51A | ≤ 0.5 |
| G38C G48C G63C | 0.574 |
| G38A G56A | 1.02 |
| U35C C55A | ≤ 0.5 |
| A36C G52C C66U | 0.54 |
| A36C G39C A65C A69C | ≤ 0.5 |
| A36C G48C U54G | ≤ 0.5 |
| A36C G38C A45G G50C | ≤ 0.5 |
| A37G A42C A70C | 0.729 |
| G38C G48C | 0.722 |
| A37G G63C A65U | ≤ 0.5 |
| A36C A40G G58C C60A | 0.537 |
| A37U A57C U64G | ≤ 0.5 |
| C34U A42G A65C | 0.57 |
| U35A C55U A65G | ≤ 0.5 |
| A36C A45C G48A A65C | ≤ 0.5 |
| U35A G52C | ≤ 0.5 |

| Variant | yeast fitness |
| --- | --- |
| A36U G38C A43G G68C | ≤ 0.5 |
| C34G G51A C66U | 0.649 |
| G38A G58A | 1.06 |
| U35A A42U A43U | ≤ 0.5 |
| C34G C61U A70U | 0.639 |
| C34U A36C U53C G67A | ≤ 0.5 |
| A37U A42G A45U G67C | ≤ 0.5 |
| A36G C66G | 0.689 |
| A36C A37C U53G | ≤ 0.5 |
| A37G A42U | 0.787 |
| C34G G44C | 0.652 |
| A36G C46G | 1.08 |
| A36U C66U | 0.686 |
| A36C C55U G68C | ≤ 0.5 |
| A36C U54C | ≤ 0.5 |
| A36C U54A | ≤ 0.5 |
| C34U G38C | 0.605 |
| U35G C66U | 0.681 |
| A36G A42G C49G | ≤ 0.5 |
| A36U G58A | 0.624 |
| A37G C62U | 0.864 |
| A36U A43C C49A C55G | ≤ 0.5 |
| A36G U64G C66A | ≤ 0.5 |
